Assay results collected from several papers.
Lines come from different studies, so protocols differ.
Target: Myotonin-protein kinase (DMPK, Homo sapiens, UniProt Q09013)

| Compound | read-out | action | technique | tested at | quantity | result |
| --- | --- | --- | --- | --- | --- | --- |
| CN(C)C(=O)Cn1cc(-c2nc([C@@](C)(c3ccc(-c4cnc(N)nc4)cc3)C3CC3)no2)cn1 | cell-free assay | – | competition with immobilised ligand | 1 µM | remaining binding | 100% |
| C=CC(=O)Nc1cc(Nc2nccc(Nc3cc(Cl)c(F)cc3C(C)(C)O)n2)c(OC)cc1N1CC[C@@H](N(C)C)C1 | enzyme activity | inhibitor | – | 1 µM | inhibition | 11% |
| CC(C)(C)c1nc2c(s1)c1nc(N)ncc1c1ccc(NS(=O)(=O)c3c(F)cccc3F)c(F)c12 | enzyme activity | inhibitor | radiometric | 1 µM | remaining activity | 95% |
| C#Cc1cccc(Nc2ncnc3cc(OCCOC)c(OCCOC)cc23)c1 | cell-free assay | – | – | 0.5 µM | remaining signal | 96.9% |
| CCN(CC)CCNC(=O)c1c(C)[nH]c(/C=C2\C(=O)Nc3ccc(F)cc32)c1C | enzyme activity | inhibitor | – | 10 µM | inhibition | -5% |
| N#CCCc1ccc2c(c1)-c1[nH]c3ccc([N+](=O)[O-])cc3c1CC(=O)N2 | cell-free assay | – | – | 0.5 µM | remaining signal | 89.8% |
| Cn1c2c(Cl)c(Cl)ccc2c2cn[nH]c(=O)c21 | thermal stability | – | DSF | 10 µM | ΔTm | 0.4 °C |
| CC(=O)N1CCC(c2ccc(C(=O)NC(=N)N)cc2C(F)(F)F)CC1 | cell-free assay | – | competition with immobilised ligand | 1 µM | remaining binding | 100% |
| O=C(Nc1cnn(-c2csc(C(=O)NC3COC3)c2)c1)Nc1c(F)cccc1Cl | enzyme activity | inhibitor | – | 5 µM | remaining activity | 110% |
| Cn1c2c(c3ccccc31)C(C#N)C(C)(C)NC2=O (stereo not shown) | thermal stability | – | DSF | 10 µM | ΔTm | -0.3 °C |
| CN(c1ccnc(CNc2nc(Nc3ccc4c(c3)CC(=O)N4)ncc2C(F)(F)F)n1)S(C)(=O)=O | cell-free assay | – | competition with immobilised ligand | 1 µM | remaining binding | 23% |
| Cc1ccc(Nc2nccc(N(C)c3ccc4c(C)n(C)nc4c3)n2)cc1S(N)(=O)=O | enzyme activity | inhibitor | – | 0.3 µM | inhibition | -15% |
| C[C@H](c1ccnc(Nc2nc3ccc(-c4cc(N(C)C)ncn4)cc3[nH]2)c1)N1CCN(C(=O)CC(F)(F)F)CC1 | cell-free assay | – | competition with immobilised ligand | 0.1 µM | remaining binding | 100% |
| Cc1ccc(C(=O)Nc2ccc(CN3CCN(C)CC3)c(C(F)(F)F)c2)cc1C#Cc1cnc2cccnn12 | enzyme activity | inhibitor | – | 23.5 nM | remaining activity | 100% |
| COc1ccc2c(O[C@@H]3C[C@H]4C(=O)N[C@]5(C(=O)O)CC5/C=C\CCCCC[C@H](NC(=O)OC5CCCC5)C(=O)N4C3)cc(-c3csc(NC(=O)C(C)C)n3)nc2c1C (stereo partly shown) | cell-free assay | – | competition with immobilised ligand | 1 µM | remaining binding | 83% |
| Cn1c2c(c3ccc(Cl)c(Cl)c31)C(C#N)C(C)(C)NC2=O (stereo not shown) | thermal stability | – | DSF | 10 µM | ΔTm | 0.4 °C |
| O=C1Nc2ccc(Cl)cc2C1=Cc1cc(Cl)c(O)c(Cl)c1 | cell-free assay | – | – | 0.5 µM | remaining signal | 112% |
| CC1(C)NC(=O)c2[nH]c3c(Cl)c(Cl)ccc3c2C1C#N (stereo not shown) | thermal stability | – | DSF | 10 µM | ΔTm | 1 °C |
| CNC(=O)c1cc(Oc2ccc(NC(=O)Nc3ccc(Cl)c(C(F)(F)F)c3)cc2)ccn1 | enzyme activity | inhibitor | – | 10 µM | inhibition | -16% |
| N#CC1c2c([nH]c3c(Cl)c(Cl)ccc23)C(=O)NC12CCCCC2 (racemic) | thermal stability | – | DSF | 10 µM | ΔTm | -0.6 °C |
| CS(=O)(=O)c1cc(C2(NC(=O)c3cncc4c3cnn4-c3ccc(F)cc3)CC2)ccn1 | cell-free assay | – | competition with immobilised ligand | 1 µM | remaining binding | 99% |
| Cn1c2c(c3ccc(Cl)c(Cl)c31)C(C#N)C1(CCCC1)NC2=O (stereo not shown) | thermal stability | – | DSF | 10 µM | ΔTm | -0.2 °C |
| CN(C)c1ncnc(-c2ccc3nc(Nc4cc(CN5CCN(C(=O)CC(F)(F)F)CC5)ccn4)[nH]c3c2)c1Cl | cell-free assay | – | competition with immobilised ligand | 1 µM | remaining binding | 91% |
| CC(C)(O)[C@H]1CC[C@H](Nc2ccc3ncc(-c4cccc(C(F)(F)F)c4)n3n2)CC1 | enzyme activity | inhibitor | – | 1 µM | remaining activity | 97.5% |
| Nc1ncnc2occ(-c3ccc(NC(=O)Nc4cc(C(F)(F)F)ccc4F)cc3)c12 | cell-free assay | inhibitor | – | 20 µM | remaining signal | 73% |
| CCCOc1ccc(OC)c(F)c1C(=O)c1ccc(C(=O)N[C@@H]2CNC[C@H]2NC(=O)c2ccc3[nH]ncc3c2)cc1 | enzyme activity | inhibitor | – | 10 µM | remaining activity | 93% |
| c1ccc(N2CCN(Cc3nc4ccccc4[nH]3)CC2)nc1 | binding | – | competition with immobilised ligand | 1 µM | remaining binding | 100% |
| CCOc1cc(-c2nncn2C)ccc1Nc1ncc2cc(C)nc(NCC(C)(C)C)c2n1 | cell-free assay | – | TR-FRET | 1 µM | inhibition | ≤ 15% |
